# Assays:
# [1] = Stability of compound in phosphate buffer at pH 7.4 assessed as compound half life by HPLC-UV assay; assay type: physicochemical
# Summary of the method: (§1)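 Chemical hydrolysis in 0.02 M HCl buffer pH 1.3 (non-enzymatic simulated gastric fluid) or 0.02 M phosphate buffer pH 7.4, each containing 20% acetonitrile, at 37 °C. Started by adding the 10^-4 M acetonitrile stock. Samples taken over time and analyzed by HPLC-UV at 220 nm. Rate constants are means of triplicates.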
# [2] = Stability of compound in non-enzymatic stimulated-gastric fluid at pH 1.3 assessed as half life by HPLC-UV assay; assay type: physicochemical; settings: non-enzymatic simulated gastric fluid; summary of the method: as §1
# [3] = Cytotoxicity against Sprague-Dawley rat Cerebral cortex neuron assessed as cell viability at 0.1 uM incubated for 24 hrs by MTT assay relative to control; assay type: tissue-based; settings: cerebral cortex neurons, read-out: Activity
# Summary of the method: (§2)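 Primary fetal rat cortical neurons, matured 8 days, treated 24 h at 37 °C with compound (0.1–100 µM; 0.5% DMSO or water vehicle). MTT 0.7 mg/ml was then added for 30 min at 37 °C, and formazan was extracted with isopropanol/formic acid (95:5) and read at 560 nm. Untreated control was set as 100% viability. Four independent experiments.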
# [4] = Cytotoxicity against Sprague-Dawley rat Cerebral cortex neuron assessed as cell viability at 10 uM incubated for 24 hrs by MTT assay relative to control; assay type: tissue-based; settings: cerebral cortex neurons, read-out: Activity; summary of the method: as §2
# [5] = Cytotoxicity against Sprague-Dawley rat Cerebral cortex neuron assessed as cell viability at 25 uM incubated for 24 hrs by MTT assay relative to control; assay type: tissue-based; settings: cerebral cortex neurons, read-out: Activity; summary of the method: as §2
# [6] = Cytotoxicity against rat Sprague-Dawley Cerebral cortex neuron assessed as cell viability at 50 uM incubated for 24 hrs by MTT assay relative to control; assay type: tissue-based; settings: cerebral cortex neurons, read-out: Activity; summary of the method: as §2
# [7] = Cytotoxicity against Sprague-Dawley rat Cerebral cortex neuron assessed as cell viability at 100 uM incubated for 24 hrs by MTT assay relative to control; assay type: tissue-based; settings: cerebral cortex neurons, read-out: Activity; summary of the method: as §2
# [8] = Cytotoxicity against Sprague-Dawley rat Cerebral cortex neuron assessed as LDH activity at 1 uM incubated for 24 hrs by LDH assay (reference value: […]); assay type: tissue-based
# Summary of the method: (§3)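 Primary fetal rat cortical neurons, matured 8 days on poly-D-lysine, exposed 24 h at 37 °C to compound (0.1–100 µM; DMSO 0.5% or water vehicle). LDH released into 100 µl culture medium was measured by kit as the rate of NAD+ reduction (absorbance increase at 490 nm). Positive control was mitomycin C. Four independent experiments.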
# [9] = Cytotoxicity against Sprague-Dawley rat Cerebral cortex neuron assessed as LDH activity at 10 uM incubated for 24 hrs by LDH assay; assay type: tissue-based; summary of the method: as §3
# [10] = Cytotoxicity against Sprague-Dawley rat Cerebral cortex neuron assessed as LDH activity at 25 uM incubated for 24 hrs by LDH assay (reference value: […]); assay type: tissue-based; summary of the method: as §3
# [11] = Antioxidant activity in Sprague-Dawley rat Cerebral cortex neuron assessed as total antioxidant capacity by measuring trolox equivalents at 0.1 uM after 24 hrs; assay type: functional
# Summary of the method: (§4)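 Primary cerebral cortex neurons from rat fetuses, grown on poly-D-lysine in neurobasal medium with fetal calf serum (5% CO2, 37 °C), tested after 8 days in culture. Compounds in DMSO (0.5%) or sterile water were added and incubated 24 h at 37 °C. Cells were washed in ice-cold PBS and homogenized in 0.9% saline. Intracellular TAC (Trolox equiv.) and TOS (H2O2 equiv.) were read by kit. Ascorbic acid 10 µM (TAC) and H2O2 25 µM (TOS) served as positive controls. Four independent experiments.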
# [12] = Antioxidant activity in Sprague-Dawley rat Cerebral cortex neuron assessed as total antioxidant capacity by measuring trolox equivalents at 10 uM after 24 hrs; assay type: functional; summary of the method: as §4
# [13] = Antioxidant activity in Sprague-Dawley rat Cerebral cortex neuron assessed as total antioxidant capacity by measuring trolox equivalents at 25 uM after 24 hrs; assay type: functional; summary of the method: as §4
# [14] = Antioxidant activity in Sprague-Dawley rat Cerebral cortex neuron assessed as total antioxidant capacity by measuring trolox equivalents at 50 uM after 24 hrs; assay type: functional; summary of the method: as §4
# [15] = Antioxidant activity in Sprague-Dawley rat Cerebral cortex neuron assessed as total oxidative stress level by measuring H2O2 equivalents at 1 uM after 24 hrs (reference value: 2.3 +/- 0.3 umol/L); assay type: functional; summary of the method: as §4
# [16] = Antioxidant activity in Sprague-Dawley rat Cerebral cortex neuron assessed as total oxidative stress level by measuring H2O2 equivalents at 10 uM after 24 hrs (reference value: 2.3 +/- 0.3 umol/L); assay type: functional; summary of the method: as §4
# [17] = Antioxidant activity in Sprague-Dawley rat Cerebral cortex neuron assessed as total oxidative stress level by measuring H2O2 equivalents at 25 uM after 24 hrs (reference value: 2.3 +/- 0.3 umol/L); assay type: functional; summary of the method: as §4
# [18] = Antioxidant activity in Sprague-Dawley rat Cerebral cortex neuron assessed as total oxidative stress level by measuring H2O2 equivalents at 50 uM after 24 hrs (reference value: 2.3 +/- 0.3 umol/L); assay type: functional; summary of the method: as §4
# [19] = Antioxidant activity in Sprague-Dawley rat Cerebral cortex neuron assessed as total oxidative stress level by measuring H2O2 equivalents at 100 uM after 24 hrs (reference value: 2.3 +/- 0.3 umol/L); assay type: functional; summary of the method: as §4
# [20] = Stability of compound in fasted state stimulated intestinal fluid at pH 1.3 assessed as half life in presence of 40 mg/ml pepsin by HPLC-UV assay; assay type: ADME; settings: fasted state simulated intestinal fluid with pepsin
# Summary of the method: (§5)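 HCl buffer with pepsin or phosphate buffer with pancreatin (10 or 40 mg/ml), preincubated at 37 °C. Drug stock (50 µM in ethanol/fasted state intestinal fluid 1:9) added and shaken at 37 °C, 650 rpm. Samples quenched with ice-cold acetonitrile containing 0.5% formic acid, centrifuged at 2 °C, and the supernatant assayed by HPLC-UV. Three experiments.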
# [21] = Stability of compound in fasted state stimulated intestinal fluid at pH 7.4 assessed as half life in presence of 10 mg/ml pancreatin by HPLC-UV assay; assay type: ADME; settings: for half-life: fasted state simulated intestinal fluid with pancreatin; summary of the method: as §5
# [22] = Stability of compound in fasted state stimulated intestinal fluid at pH 7.4 assessed as half life in presence of 40 mg/ml pancreatin by HPLC-UV assay; assay type: ADME; settings: for half-life: fasted state simulated intestinal fluid with pancreatin; summary of the method: as §5
# [23] = Stability of compound in human plasma assessed as half life by HPLC-UV assay; assay type: ADME, cell-free
# Summary of the method: (§6)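 Citrated human or rat plasma diluted to 80% with 0.02 M phosphate buffer pH 7.4, 37 °C with shaking. Compound added from a 1 mg/ml acetonitrile stock. Aliquots deproteinized with 0.01 M HCl in methanol, centrifuged, and analyzed by HPLC-UV (C8 column, KH2PO4/methanol pH 2.5, 220 nm). Remaining intact compound plotted against time. Three experiments.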
# [24] = Stability of compound in rat plasma assessed as half life by HPLC-UV assay; assay type: ADME, cell-free; summary of the method: as §6
# [25] = Stability of compound in non-enzymatic stimulated-gastric fluid at pH 1.3 assessed as rate of compound hydrolysis by HPLC-UV assay; assay type: physicochemical; settings: simulated gi fluid; summary of the method: as §1
# [26] = Stability of compound in phosphate buffer at pH 7.4 assessed as rate of compound hydrolysis by HPLC-UV assay; assay type: physicochemical; summary of the method: as §1
# [27] = Stability of compound in fasted state stimulated intestinal fluid at pH 1.3 assessed as rate of compound hydrolysis in presence of 10 mg/ml pepsin by HPLC-UV assay; assay type: ADME; settings: isolated protein; summary of the method: as §5
# [28] = Stability of compound in human plasma assessed as rate of compound hydrolysis by HPLC-UV assay; assay type: ADME, cell-free; summary of the method: as §6
Structure (SMILES),half-life [1],half-life [2],half-life [20],"viability at 24 h, 0.1 µM [3]","viability at 24 h, 10 µM [4]","viability at 24 h, 25 µM [5]","viability at 24 h, 50 µM [6]","viability at 24 h, 100 µM [7]",Activity [8],Activity [9],Activity [10],TAC [11],TAC [12],TAC [13],TAC [14],Activity [15],Activity [16],Activity [17],Activity [18],Activity [19],also measured
O=C(CCCCC1CCSS1)OC1CCN(Cc2ccccc2)CC1 (stereo not drawn),40.5 h,58.7 h,23.1 h,99.8%,97.8%,98.1%,97.6%,97.8%,0.26 mU/ml,0.29 mU/ml,0.32 mU/ml,10.8 mmol/L,11.4 mmol/L,13.8 mmol/L,13.6 mmol/L,0.5 µmol/L,0.4 µmol/L,0.5 µmol/L,0.4 µmol/L,0.5 µmol/L,half-life [21]: 0.29 h; half-life [22]: 0.09 h; half-life [23]: 0.43 h; t1/2 [24]: Unstable; Drug degradation [25]: 0.012 h⁻¹; Drug degradation [26]: 0.017 h⁻¹; Drug degradation [27]: 0.028 h⁻¹; Drug degradation [28]: 1.61 h⁻¹
COc1ccc(CN2CCN(C(=O)CCCCC3CCSS3)CC2)cc1 (stereo not drawn),238 h,240 h,23.7 h,98.1%,96.1%,95.3%,92.7%,89.3%,0.3 mU/ml,0.3 mU/ml,0.29 mU/ml,10.5 mmol/L,10.9 mmol/L,11.3 mmol/L,11 mmol/L,0.5 µmol/L,0.5 µmol/L,0.5 µmol/L,0.5 µmol/L,0.5 µmol/L,half-life [21]: 60.9 h; half-life [22]: 41.6 h; half-life [23]: 5.28 h; half-life [24]: 4.13 h; Drug degradation [25]: 0.003 h⁻¹; Drug degradation [26]: 0.003 h⁻¹; Drug degradation [27]: 0.006 h⁻¹; Drug degradation [28]: 0.13 h⁻¹
O=C(CCCCC1CCSS1)N1CCN(Cc2ccccc2)CC1 (stereo not drawn),53.8 h,93 h,66.2 h,99.4%,97.5%,96.8%,96%,95.4%,0.32 mU/ml,0.32 mU/ml,0.32 mU/ml,10.4 mmol/L,12.6 mmol/L,12.9 mmol/L,14.8 mmol/L,0.5 µmol/L,0.4 µmol/L,0.5 µmol/L,0.5 µmol/L,0.5 µmol/L,half-life [21]: 22.2 h; half-life [22]: 9.58 h; half-life [23]: 1.76 h; t1/2 [24]: Unstable; Drug degradation [25]: 0.007 h⁻¹; Drug degradation [26]: 0.013 h⁻¹; Drug degradation [27]: 0.01 h⁻¹; Drug degradation [28]: 0.39 h⁻¹
O=C(CCCCC1CCSS1)N1CCN(Cc2ccc(F)cc2)CC1 (stereo not drawn),81 h,88 h,37.2 h,99.3%,97.2%,96%,96.5%,96.7%,0.28 mU/ml,0.34 mU/ml,0.32 mU/ml,10.9 mmol/L,12.6 mmol/L,13.9 mmol/L,11.4 mmol/L,0.5 µmol/L,0.4 µmol/L,0.5 µmol/L,0.5 µmol/L,0.5 µmol/L,half-life [21]: 75.1 h; half-life [22]: 32.3 h; half-life [23]: 4.21 h; half-life [24]: 2.92 h; Drug degradation [25]: 0.008 h⁻¹; Drug degradation [26]: 0.009 h⁻¹; Drug degradation [27]: 0.007 h⁻¹; Drug degradation [28]: 0.165 h⁻¹

# Now from value to compound, other results behind:
half-life [1],half-life [2],half-life [20],Structure (SMILES),"viability at 24 h, 0.1 µM [3]","viability at 24 h, 10 µM [4]","viability at 24 h, 25 µM [5]","viability at 24 h, 50 µM [6]","viability at 24 h, 100 µM [7]",Activity [8],Activity [9],Activity [10],TAC [11],TAC [12],TAC [13],TAC [14],Activity [15],Activity [16],Activity [17],Activity [18],Activity [19],also measured
37 h,52 h,22.2 h,COc1ccc(CN2CCC(OC(=O)CCCCC3CCSS3)CC2)cc1 (stereo not drawn),99.5%,97.1%,96.2%,95%,91.2%,0.29 mU/ml,0.34 mU/ml,0.32 mU/ml,10.8 mmol/L,11 mmol/L,11.4 mmol/L,10.9 mmol/L,0.4 µmol/L,0.4 µmol/L,0.5 µmol/L,0.5 µmol/L,0.5 µmol/L,half-life [21]: 2.78 h; half-life [22]: 2.83 h; half-life [23]: 0.61 h; half-life [24]: 0.46 h; Drug degradation [25]: 0.013 h⁻¹; Drug degradation [26]: 0.019 h⁻¹; Drug degradation [27]: 0.018 h⁻¹; Drug degradation [28]: 1.14 h⁻¹
38 h,47 h,0.68 h,O=C(CCCCC1CCSS1)OC1CCN(Cc2ccc(F)cc2)CC1 (stereo not drawn),97.5%,96.9%,97.1%,95.8%,95.6%,0.3 mU/ml,0.29 mU/ml,0.3 mU/ml,11 mmol/L,11.1 mmol/L,12.6 mmol/L,13.5 mmol/L,0.4 µmol/L,0.4 µmol/L,0.4 µmol/L,0.5 µmol/L,0.5 µmol/L,t1/2 ([21]; simulated gi fluid): Unstable; t1/2 ([22]; simulated gi fluid): Unstable; half-life [23]: 0.81 h; half-life [24]: 0.56 h; Drug degradation [25]: 0.015 h⁻¹; Drug degradation [26]: 0.019 h⁻¹; Drug degradation [27]: 0.184 h⁻¹; Drug degradation [28]: 0.856 h⁻¹
